Measured values from ChEMBL document CHEMBL4177761, “Highlights of the Structure-Activity Relationships of Benzimidazole Linked Pyrrolidines Leading to the Discovery of the Hepatitis C Virus NS5A Inhibitor Pibrentasvir (ABT-530)” (J Med Chem, 2018).

Tests used:
[1] = Plasma clearance in rat at 3 mg/kg, iv by LC-MS method; type: ADME, organism-based
How it was run: (§1)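 Single dose, 3 mg/kg, in mouse or rat. IV vehicle: DMSO:Tween 80:PEG-400:D5W 2:5:20:73 (v/v). PO vehicle: Phosol 53 MCT:PEG-400:Poloxamer 124:Cremophor RH40 40:20:20:20 (w/w). Acetonitrile protein precipitation, then LC-MS/MS in negative-ion MRM against an internal standard; LOQ ~20 ng/mL.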

[2] = Drug level in mouse at 3 mg/kg, po at 24 hrs by LC-MS method; type: ADME, organism-based; conditions: in vivo, read-out: Drug uptake; how it was run: as §1
[3] = target: T1, Nonstructural protein 5A (Hepatitis C virus) (UniProt Q5L478); experiment: Inhibition of NS5A M28T mutant in HuH7 cell infected HCV genotype 1a H77 assessed as decrease in viral replication after 4 days by luciferase reporter gene assay relative to wild type protein; conditions: Hepatitis C virus (isolate H77)
T1 sequence (whole entry): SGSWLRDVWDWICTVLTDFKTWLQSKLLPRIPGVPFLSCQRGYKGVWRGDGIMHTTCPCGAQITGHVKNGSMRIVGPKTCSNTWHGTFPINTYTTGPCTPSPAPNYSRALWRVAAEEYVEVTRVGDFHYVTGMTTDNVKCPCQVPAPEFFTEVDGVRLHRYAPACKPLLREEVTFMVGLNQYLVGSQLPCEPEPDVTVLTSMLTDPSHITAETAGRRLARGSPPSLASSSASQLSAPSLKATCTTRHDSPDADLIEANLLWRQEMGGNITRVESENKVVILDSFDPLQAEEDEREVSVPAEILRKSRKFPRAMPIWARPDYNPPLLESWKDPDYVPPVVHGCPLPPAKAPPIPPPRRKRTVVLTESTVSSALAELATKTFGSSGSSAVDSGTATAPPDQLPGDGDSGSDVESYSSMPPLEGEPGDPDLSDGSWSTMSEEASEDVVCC
How it was run: (§2)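 Stable subgenomic luciferase replicons in Huh-7 cells: genotype 1a-H77 carrying NS5A substitutions M28T, Q30E, Q30R, Y93C, Y93H or Y93N, tested alongside the wild-type replicon. Cells are incubated 4 days with compound in DMEM with 5% FBS. Luciferase read-out, EC50 by 4-parameter logistic fit, and fold change versus wild type.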

[4] = target: T1, Nonstructural protein 5A (Hepatitis C virus); experiment: Inhibition of NS5A Q30E mutant in HuH7 cell infected HCV genotype 1a H77 assessed as decrease in viral replication after 4 days by luciferase reporter gene assay relative to wild type protein; conditions: Hepatitis C virus (isolate H77); how it was run: as §2

`COC(=O)N[C@H](C(=O)N1CCC[C@H]1c1nc2cc([C@H]3CC[C@H](c4cc5nc([C@@H]6CCCN6C(=O)[C@@H](NC(=O)OC)[C@@H](C)OC)[nH]c5cc4F)N3c3cc(F)c(N4CCC(c5ccc(F)cc5)CC4)c(F)c3)c(F)cc2[nH]1)[C@@H](C)OC` [PIBRENTASVIR] showed a clearance [1] of 1.17 mL/min/kg, a concentration at 24 h [2] of 467 nM and a fold change (FC) [3] of 2.1. It also gave a fold change (FC) [4] of 2.4.
